According to ChEMBL document CHEMBL1121742, “Synthesis and antibacterial activity of some ester, amides, and hydrazides of 3-carboxyrifamycin S. Relationship between structure and activity of ansamycins” (1981):
In brackets after ≈: the same amount, converted by molar mass.

Assays:
Salmonella paratyphi = test: Minimum inhibitory concentration of compound tested for antibacterial activity against Salmonella paratyphi BO 248 K(Sclavo); assay type: functional, Salmonella enterica subsp. enterica serovar Paratyphi A; conditions: Salmonella enterica
Klebsiella pneumoniae [1] = test: Minimum inhibitory concentration of compound tested for antibacterial activity against Klebsiella pneumoniae ottaviani; assay type: functional
How it was run: (§1)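 MIC by serial dilution in liquid medium in test tubes. Medium was brain-heart infusion and the inoculum was 10⁶ cells/mL. Tubes were incubated at 35 °C for 24 h. MIC was taken as the lowest antibiotic concentration preventing visible growth.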

Staphylococcus aureus = test: Minimum inhibitory concentration of compound tested for antibacterial activity against Staphylococcus aureus 209 P(FDA); assay type: functional; how it was run: as §1
Escherichia coli [2] = test: Minimum inhibitory concentration of compound tested for antibacterial activity against Escherichia coli ML/35; assay type: functional; how it was run: as §1
Escherichia coli [3] = test: Minimum inhibitory concentration of compound tested for antibacterial activity against Escherichia coli ML/35; 25-50; assay type: functional; how it was run: as §1
Klebsiella pneumoniae [4] = test: Minimum inhibitory concentration of compound tested for antibacterial activity against Klebsiella pneumoniae ottaviani; 25-50; assay type: functional; how it was run: as §1

`COC1/C=C/OC2(C)Oc3c(C)c(O)c4c(c3C2=O)C(=O)C(C(=O)N(C)N2CCCCC2)=C(NC(=O)/C(C)=C\C=C\C(C)C(O)C(C)C(O)C(C)C(OC(C)=O)C1C)C4=O` (stereo unspecified) gave an MIC (Salmonella paratyphi) greater than 50 µg/mL, an MIC (Klebsiella pneumoniae [1]) greater than 50 µg/mL and an MIC (Staphylococcus aureus) of roughly 0.03 µg/mL (≈ 0.0359 µM). The MIC (Escherichia coli [2]) was greater than 50 µg/mL.

In the case of `CO[C@H]1/C=C/O[C@@]2(C)Oc3c(C)c(O)c4c(O)c(cc(O)c4c3C2=O)NC(=O)/C(C)=C\C=C\[C@H](C)[C@H](O)[C@@H](C)[C@@H](O)[C@@H](C)[C@H](OC(C)=O)[C@@H]1C` [RIFAMYCIN], the MIC (Salmonella paratyphi) is reported as 100 µg/mL (≈ 143 µM), the MIC (Klebsiella pneumoniae [1]) is reported as 100 µg/mL (≈ 143 µM) and the MIC (Staphylococcus aureus) is reported as less than 0.005 µg/mL. It also gave an MIC (Escherichia coli [2]) of 100 µg/mL (≈ 143 µM).

Compound `COC(=O)C1=C2NC(=O)/C(C)=C\C=C\C(C)C(O)C(C)C(O)C(C)C(OC(C)=O)C(C)C(OC)/C=C/OC3(C)Oc4c(C)c(O)c(c(c4C3=O)C1=O)C2=O` (stereo unspecified) has an MIC (Escherichia coli [3]) of 25 µg/mL (≈ 33.2 µM), an MIC (Salmonella paratyphi) of roughly 50 µg/mL (≈ 66.3 µM) and an MIC (Staphylococcus aureus) of 0.05 µg/mL (≈ 0.0663 µM). The MIC (Klebsiella pneumoniae [4]) was 25 µg/mL (≈ 33.2 µM).

Work on `COC1/C=C/OC2(C)Oc3c(C)c(O)c4c(c3C2=O)C(=O)C(C(=O)N(C)C)=C(NC(=O)/C(C)=C\C=C\C(C)C(O)C(C)C(O)C(C)C(OC(C)=O)C1C)C4=O` (stereo unspecified) yielded an MIC (Salmonella paratyphi) greater than 50 µg/mL, an MIC (Klebsiella pneumoniae [1]) greater than 50 µg/mL and an MIC (Staphylococcus aureus) of 0.025 µg/mL (≈ 0.0326 µM). The MIC (Escherichia coli [2]) was greater than 50 µg/mL.

With `COC1/C=C/OC2(C)Oc3c(C)c(O)c4c(c3C2=O)C(=O)C(C(=O)NN(C)C)=C(NC(=O)/C(C)=C\C=C\C(C)C(O)C(C)C(O)C(C)C(OC(C)=O)C1C)C4=O` (stereo unspecified) the MIC (Salmonella paratyphi) was greater than 50 µg/mL, the MIC (Klebsiella pneumoniae [1]) was greater than 50 µg/mL and the MIC (Staphylococcus aureus) was less than 0.005 µg/mL. It also gave an MIC (Escherichia coli [2]) greater than 50 µg/mL.

For `COC1/C=C/OC2(C)Oc3c(C)c(O)c4c(c3C2=O)C(=O)C(C(=O)OCC(O)CO)=C(NC(=O)/C(C)=C\C=C\C(C)C(O)C(C)C(O)C(C)C(OC(C)=O)C1C)C4=O` (stereo unspecified), the MIC (Salmonella paratyphi) was greater than 50 µg/mL, the MIC (Klebsiella pneumoniae [1]) was greater than 50 µg/mL and the MIC (Staphylococcus aureus) was roughly 0.5 µg/mL (≈ 0.614 µM). For the same compound, the MIC (Escherichia coli [2]) was greater than 50 µg/mL.

`COC1/C=C/OC2(C)Oc3c(C)c(O)c4c(c3C2=O)C(=O)C(C(=O)N2CCN(C)CC2)=C(NC(=O)/C(C)=C\C=C\C(C)C(O)C(C)C(O)C(C)C(OC(C)=O)C1C)C4=O` (stereo unspecified) gave an MIC (Salmonella paratyphi) greater than 50 µg/mL, an MIC (Klebsiella pneumoniae [1]) greater than 50 µg/mL and an MIC (Staphylococcus aureus) of 0.1 µg/mL (≈ 0.122 µM). For the same compound, the MIC (Escherichia coli [2]) was greater than 50 µg/mL.

Compound `COC1/C=C/OC2(C)Oc3c(C)c(O)c4c(c3C2=O)C(=O)C(C(=O)Nc2ccc(Br)cc2)=C(NC(=O)/C(C)=C\C=C\C(C)C(O)C(C)C(O)C(C)C(OC(C)=O)C1C)C4=O` (stereo unspecified) has an MIC (Salmonella paratyphi) greater than 50 µg/mL, an MIC (Klebsiella pneumoniae [1]) greater than 50 µg/mL and an MIC (Staphylococcus aureus) of 0.1 µg/mL (≈ 0.112 µM). For the same compound, the MIC (Escherichia coli [2]) was greater than 50 µg/mL.

`CO[C@H]1/C=C/O[C@@]2(C)Oc3c(C)c(O)c4c(O)c(c(/C=N/N5CCN(C)CC5)c(O)c4c3C2=O)NC(=O)/C(C)=C\C=C\[C@H](C)[C@H](O)[C@@H](C)[C@@H](O)[C@@H](C)[C@H](OC(C)=O)[C@@H]1C` [RIFAMPIN] gave an MIC (Salmonella paratyphi) of 12 µg/mL (≈ 14.6 µM), an MIC (Klebsiella pneumoniae [1]) of 25 µg/mL (≈ 30.4 µM) and an MIC (Staphylococcus aureus) of roughly 0.025 µg/mL (≈ 0.0304 µM). The MIC (Escherichia coli [2]) was 6 µg/mL (≈ 7.29 µM).
